This passage reports ED50 results from ChEMBL document CHEMBL1122181 (J Med Chem, 1982).

Molecules are shown by their SMILES. Activity calls are given as the source filed them. The rule behind the calls is not given here.

The subject of experiment [1] is Mus musculus. Description: Analgesic activity was determined by tail flick assay after subcutaneous administration in mice. The experiment is classed as functional. As to conditions: sc. A digest of the protocol:
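Tail-flick method; compound given subcutaneously in normal saline. Potency derived by probit analysis, reported with 95% confidence limits.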

The test system of experiment [2] is Mus musculus. Nature of the experiment: Analgesic activity was determined by writhing test after subcutaneous administration in mice. It is filed as functional. As to conditions: sc. A digest of the protocol: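 Phenylquinone-induced writhing; compound given subcutaneously in distilled water. Potency derived by probit analysis, reported with 95% confidence limits.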

Experiment [3] has as its system Mus musculus. Nature of the experiment: Analgesic activity was determined by tail flick assay after subcutaneous administration in mice; Inactive. It is filed as functional, organism-based.

Consider `CN1CC[C@]23CCCC[C@H]2[C@H]1Cc1ccc(O)cc13` [LEVORPHANOL], for which the ED50 amounted to 1.3 mg/kg in the experiment with Mus musculus [1] and 0.1 mg/kg in the experiment with Mus musculus [2].
On the same counts, the results for `COc1ccc2c(c1)C13CCCCC1C(C2)N(C)CC3` (stereo not drawn) [RACEMETHORPHAN] are 6.78 mg/kg and 0.64 mg/kg.
On the same counts, the results for `CN1CC[C@]23c4c5ccc(O)c4O[C@H]2[C@@H](O)C=C[C@H]3[C@H]1C5` [MORPHINE] are 4.06 mg/kg and 0.46 mg/kg.
As to `CN1CCC23c4c5ccc(OC(C)(C)C)c4O[C@H]2[C@@H](O)C=CC3C1C5` (some centres not stated), the ED50 in the experiment with Mus musculus [2] came out at 26.8 mg/kg. Further, in the experiment with Mus musculus [3], the ED50 entry was “inactive”.
`CN1CCC23CCCCC2C1Cc1ccc(OC(C)(C)C)cc13` (configuration not stated): the ED50 in the experiment with Mus musculus [1] was determined as 5.81 mg/kg; in the experiment with Mus musculus [2], 5 mg/kg.
Turning to `COc1ccc2c3c1O[C@H]1[C@@H](O)C=C[C@H]4[C@@H](C2)N(C)CC[C@@]341` [CODEINE], the ED50 with Mus musculus [1] came out at 39 mg/kg; with Mus musculus [2], 2.3 mg/kg.
